According to ChEMBL document CHEMBL5608261, “Pharmacophore Establishment and Optimization of Saturated 1,6-Naphthyridine-Fused Quinazolinones that Inhibit Meningoencephalitis-Causing Naegleria fowleri” (J Med Chem, 2024):
≈ marks a conversion by molar mass, not a printed value. Calls of active or inactive are those of the source. No cut-off for these calls is given here.

Tests used:
[1] = Metabolic stability in CD-1 mouse liver microsomes assessed as half-life incubated for 60 mins by LC-MS/MS analysis; assay type: ADME, Microsome; details: 1 h
Procedure, shortened: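 Half-life measured in CD-1 mouse liver microsomes with NADPH over a 60 min exposure.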

[2] = Drug concentration in female CD-1 mouse plasma at 11 mg/kg, iv measured after 0.5 hrs by LC-MS/MS analysis; assay type: ADME, organism-based
Procedure, shortened: (§1)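 Female CD-1 mice (n = 3/group) received one bolus of 11 mg/kg (actual dose; 10 mg/kg intended) IV or PO. Plasma was sampled at six time points over 12 h, and brain homogenate was taken at the 12 h end point. […] Mean ± SD.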

[3] = Drug concentration in female CD-1 mouse brain at 44 mg/kg, ip measured after 4 hrs by LC-MS/MS analysis; assay type: ADME, organism-based; details: read-out: Ct
Procedure, shortened: (§2)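 Female CD-1 mice (n = 3/group) received one intraperitoneal bolus of 44 mg/kg (actual dose; 50 mg/kg intended). Plasma was sampled at 2 and 4 h and brain homogenate at 4 h. Brain-to-plasma ratio = brain over plasma concentration at 4 h. Mean ± SD.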

[4] = Selectivity index, ratio of CC50 for cytotoxicity against human SH-SY5Y cells to EC50 for anti-amoebic activity against Naegleria fowleri Nf69 (ATCC 30215) assessed as inhibition of amoeba growth; assay type: toxicity, cell-based; details: SH-SY5Y cells, read-out: Ratio CC50/EC50
Naegleria fowleri [5] = test: Anti-ameobic activity against Naegleria fowleri Nf69 (ATCC 30215) trophozoites infected in female CD-1 mouse model assessed as reduction in infection at 11 mg/kg, ip pre-infected for 48 hrs from day 0 followed by twice daily compound administration from day 2 to day 6 and […]; assay type: functional, organism-based; details: time 6.0 day
[6] = Drug concentration in female CD-1 mouse plasma at 11 mg/kg, iv measured after 2 hrs by LC-MS/MS analysis; assay type: ADME, organism-based; procedure, shortened: as §1
[7] = AUCinfinity in female CD-1 mouse at 11 mg/kg, po measured after 12 hrs by LC-MS/MS analysis; assay type: ADME, organism-based; details: in vivo; procedure, shortened: as §1
[8] = Drug concentration in female CD-1 mouse plasma at 44 mg/kg, ip measured after 2 hrs by LC-MS/MS analysis; assay type: ADME, organism-based; procedure, shortened: as §2
Naegleria fowleri [9] = test: Anti-ameobic activity against Naegleria fowleri Nf69 (ATCC 30215) trophozoites assessed as inhibition of amoeba growth incubated for 48 hrs by CellTiter-Glo assay; assay type: functional, organism-based; details: Naegleria fowleri, Nf69 (ATCC 30215), 48 h
Procedure, shortened: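 Axenic Nf69 trophozoites were seeded at 1 × 10^4 cells/mL in Nelson's complete medium with 10% heat-inactivated FBS. Compound was added at 20 to 0.375 μM (lower ranges for very potent compounds), with vehicle controls, for 48 h at 37 °C and 5% CO2. CellTiter-Glo luminescence gave % growth inhibition versus controls, and triplicate means were fitted to dose–response curves for EC50.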

[10] = Oral bioavailability in female CD-1 mouse at 11 mg/kg measured after 12 hrs by LC-MS/MS analysis; assay type: ADME, organism-based; details: in vivo; procedure, shortened: as §1
[11] = Drug concentration in female CD-1 mouse plasma at 11 mg/kg, po measured after 2 hrs by LC-MS/MS analysis; assay type: ADME, organism-based; procedure, shortened: as §1
[12] = Ratio of drug concentration in female CD-1 mouse brain to plasma at 44 mg/kg, ip measured after 4 hrs by LC-MS/MS analysis; assay type: ADME, organism-based; procedure, shortened: as §2
[13] = Drug concentration in female CD-1 mouse plasma at 11 mg/kg, iv measured after 4 hrs by LC-MS/MS analysis; assay type: ADME, organism-based; procedure, shortened: as §1
[14] = Drug concentration in female CD-1 mouse plasma at 11 mg/kg, po measured after 4 hrs by LC-MS/MS analysis; assay type: ADME, organism-based; procedure, shortened: as §1
[15] = Volume of distribution in female CD-1 mouse at 11 mg/kg, iv measured after 12 hrs by LC-MS/MS analysis; assay type: ADME, organism-based; details: in vivo; procedure, shortened: as §1
[16] = Drug concentration in female CD-1 mouse brain at 11 mg/kg, iv measured after 12 hrs by LC-MS/MS analysis; assay type: ADME, organism-based; details: read-out: Ct; procedure, shortened: as §1
Naegleria fowleri [17] = test: Anti-ameobic activity against Naegleria fowleri TY (ATCC 30107) trophozoites assessed as inhibition of amoeba growth incubated for 48 hrs by CellTiter-Glo assay; assay type: functional, organism-based
Procedure, shortened: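 TY strain (ATCC 30107) trophozoites, seeded at 1 × 10^4 cells/mL, were exposed 48 h (37 °C, 5% CO2) to vehicle or compound, with concentrations initially 20 to 0.375 μM. CellTiter-Glo luminescence gave % growth inhibition versus controls. EC50 was fit from triplicate runs (n = 3, ± SEM).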

Naegleria fowleri [18] = test: Anti-ameobic activity against Naegleria fowleri Nf69 (ATCC 30215) trophozoites infected in female CD-1 mouse model assessed as median survival day at 11 mg/kg, ip pre-infected for 48 hrs from day 0 followed by twice daily compound administration from day 2 to day 6 and measured on day 14 post-infection (reference value: 5.4 day ); assay type: functional; details: time 13 day
Procedure, shortened: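 Female CD-1 mice (n = 6/group) were infected intranasally with Nf69 trophozoites on day 0. After a 48 h establishment period, they received IP dosing at 11 mg/kg twice daily for 5 days. Infected controls received vehicle only. The study lasted 14 days, with Kaplan–Meier survival, and the brains of survivors were cultured for viable amoeba.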

[19] = Half-life in female CD-1 mouse at 11 mg/kg, po measured after 12 hrs by LC-MS/MS analysis; assay type: ADME, organism-based; details: in vivo; procedure, shortened: as §1
[20] = Metabolic stability in human liver microsomes assessed as half-life; assay type: ADME, Microsome
[21] = Kinetic solubility of compound at pH 7.4 incubated for 24 hrs by HPLC analysis; assay type: physicochemical; details: buffer, pH 7.4, read-out: Kinetic_solubility
[22] = Toxicity in female CD-1 mouse infected with Naegleria fowleri Nf69 (ATCC 30215) trophozoites assessed as adverse effect at 50 mg/kg, ip pre-infected for 48 hrs from day 0 followed by single bolus compound administration from day 2 to day 6 and measured on day 14 post-infection; assay type: organism-based; details: in vivo, 312 h, time 13 day
[23] = Drug concentration in female CD-1 mouse brain at 11 mg/kg, po measured after 12 hrs by LC-MS/MS analysis; assay type: ADME, organism-based; details: read-out: Ct; procedure, shortened: as §1
[24] = Drug concentration in female CD-1 mouse plasma at 11 mg/kg, iv measured after 8 hrs by LC-MS/MS analysis; assay type: ADME, organism-based; procedure, shortened: as §1
[25] = Drug concentration in female CD-1 mouse plasma at 11 mg/kg, iv measured after 12 hrs by LC-MS/MS analysis; assay type: ADME, organism-based; procedure, shortened: as §1
[26] = Drug concentration in female CD-1 mouse plasma at 11 mg/kg, po measured after 8 hrs by LC-MS/MS analysis; assay type: ADME, organism-based; procedure, shortened: as §1
SH-SY5Y = test: Cytotoxicity against human SH-SY5Y cells assessed as reduction in cell viability incubated for 72 hrs by CellTiter-Glo assay; assay type: toxicity, cell-based; details: sh-sy5y, 72 h
Procedure, shortened: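 SH-SY5Y cells at 2000 per well attached overnight at 37 °C. Compound from 20 mM DMSO stocks was added in triplicate as a dose series starting at 20 μM, with doxorubicin as positive control.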

[27] = Protein binding in CD-1 mouse plasma incubated for 4 hrs by equilibrium dialysis based LC-MS/MS analysis; assay type: ADME, cell-free; details: mouse, 4 h
[28] = Drug concentration in female CD-1 mouse plasma at 11 mg/kg, po measured after 12 hrs by LC-MS/MS analysis; assay type: ADME, organism-based; procedure, shortened: as §1
[29] = Drug concentration in CD-1 mouse brain infected with Naegleria fowleri Nf69 (ATCC 30215) trophozoites assessed as adverse effect at 50 mg/kg, ip pre-infected for 48 hrs from day 0 followed by single bolus compound administration from day 2 to day 6 and measured on day 14 post-infection; assay type: ADME, organism-based; details: time 13 day, read-out: Ct
[30] = Drug concentration in female CD-1 mouse plasma at 11 mg/kg, po measured after 0.5 hrs by LC-MS/MS analysis; assay type: ADME, organism-based; procedure, shortened: as §1
[31] = AUCinfinity in female CD-1 mouse at 11 mg/kg, iv measured after 12 hrs by LC-MS/MS analysis; assay type: ADME, organism-based; details: in vivo; procedure, shortened: as §1
[32] = Half-life in female CD-1 mouse at 11 mg/kg, iv measured after 12 hrs by LC-MS/MS analysis; assay type: ADME, organism-based; details: in vivo; procedure, shortened: as §1

## COc1cc2nc3n(c(=O)c2cc1Cl)CC[C@H]1[C@H]3CCCN1CC1COC1
[1]
  t1/2: 48.2 min
[2]
  concentration at 0.5 h: 2110 ng/mL
[3]
  concentration at 4 h: 9090 ng/g
[4]
  selectivity ratio: 192
Naegleria fowleri [5]
  Activity: inactive
[6]
  concentration at 2 h: 882 ng/mL
[7]
  AUC: 1920 ng·h/mL
[8]
  concentration at 2 h: 3850 ng/mL
Naegleria fowleri [9]
  EC50: 12 nM
[10]
  F: 38%
[11]
  concentration at 2 h: 459 ng/mL
[12]
  BPR: 4.7
[13]
  concentration at 4 h: 281 ng/mL
[14]
  concentration at 4 h: 254 ng/mL
[15]
  Vd: 3.7 L/kg
[16]
  concentration at 12 h: 13.3 ng/g
Naegleria fowleri [17]
  EC50: 14 nM
Naegleria fowleri [18]
  MSD: 6.1 days
[19]
  t1/2: 1.1 h
[20]
  t1/2: 92.7 min
[21]
  solubility kinetic at 24 h: 23.9 µM (≈ 9.32 µg/mL)
[22]
  Activity: Non-Toxic
[23]
  concentration at 12 h: 10.4 ng/g
[24]
  concentration at 8 h: 18.1 ng/mL
[25]
  concentration at 12 h: 2.6 ng/mL
[26]
  concentration at 8 h: 21.1 ng/mL
SH-SY5Y
  CC50: 2300 nM
[27]
  PPB: 74%
[28]
  concentration at 12 h: 2 ng/mL
[29]
  concentration at 312 h: ~20 µM
[30]
  concentration at 0.5 h: 469 ng/mL
[31]
  AUC: 5010 ng·h/mL
[32]
  t1/2: 1 h
